Bioassay records as filed in PubChem BioAssay.
PTEN del growth = PTEN-deleted cell growth suppression; HCT116 PTEN-null viability, CellTiter-Glo, 60 h; hits give low values; viability, % at 10 µM; 140,000 tested, 1.2% active; AID 827;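 active means viability at or below a set limit, 4 SD under the median of all tested compounds, cut at about 3.7% in these data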;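 further: PTEN knockout HCT116 line with beta catenin targeted HCT116 as companion control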
bCat KO growth = beta-catenin-lacking colon tumor cell growth suppression | HCT116 beta-catenin knockout viability, CellTiter-Glo, 60 h; hits give low values | viability, % at 10 µM | 140,000 tested, 1.5% active | AID 818;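 active means viability at or under a set limit, the compound median less 4 SD, cut at about 6% in these data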;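 further: 0% = Hyamine 1622 control at 20 µM and 100% = untreated cell control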
H69AR inhibit = blocks growth of human H69AR lung tumor cells. H69AR lung tumor viability, ATP luminescence, 72 h; hits give low values. AID 598. 85,000 tested, 6% active. viability, % at 10 µM;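 active means viability at or below 40%; inactive means viability above 40%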;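 further: multidrug resistant small cell line overexpressing MRP-1 efflux transporter; 100% = mean luminescence of untreated control wells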
Fibroblast inh = blocks proliferation of human lung fibroblasts. LL 47 human lung fibroblast viability, ATP luminescence; hits give low values. viability, % at 10 µM. 85,000 tested, 1.1% active;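 active means viability at or below 50% in the single dose screen; inactive means viability above 50%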;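 further: compound exposure lasted 72 h before the ATP readout; 100% = median luminescence of untreated cell-only wells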
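material = human LL 47 lung fibroblast cells | dosing = compounds added from tenfold dosing solution, 0.1% DMSO final | timing = overnight cell rest, 72 h compound treatment at 37 °C | measured by = CellTiter-Glo luminescence measuring cellular ATP | evaluation = % viability versus median cells-only luminescence | control set = cell-only wells, no compound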
HUVEC prolif 384 = human endothelial cell proliferation inhibition. HUVEC proliferation, CellTiter-Glo luminescence, 72 h; hits give low values. viability, % at 10 µM (by protocol). 86,000 tested, 1.1% active. AID 648;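 active means viability at or below 30%; inactive means viability above 30%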;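 further: 100% = median luminescence of DMSO-only cell control wells on each plate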
* marks the source's active call; other numbers are inactive results; / = no result given. Shown is part of a subset that was picked to be rich in hits.

SMILES | PTEN del growth | bCat KO growth | H69AR inhibit | Fibroblast inh | HUVEC prolif 384
O=C(C1c2ccccc2C(=O)N2CCc3ccccc3C12)N1CCC2(CC1)OCCO2 (configuration not stated) | 96 | 96 | 80 | 97 | 99
O=C1CN=C(c2cccs2)c2c(sc3c2CCCC3)N1 | 26 | 25 | 21* | 95 | 62
Clc1ccc(COC(Cn2ccnc2)c2ccc(Cl)cc2Cl)c(Cl)c1 (configuration not stated) | 40 | 35 | 2.3* | 82 | 41
CC12CCCCC1=NC(c1ccc(Br)cc1)N2O (configuration not stated) | 93 | 101 | 99 | 96 | 85
Cn1c(C(=O)O)c(CC(=O)N2CCN(Cc3ccccc3)CC2)c2ccccc21 | 103 | 93 | / | / | /
CN1C(=O)C(=Cc2ccccc2OCc2ccccc2Cl)C(=O)N(C)C1=O | 48 | 43 | / | / | /
C[N+]12CCC(CC1)C(C#N)(N1CCOCC1)C2 (configuration not stated) | 89 | 89 | 89 | 102 | 104
CCCCc1ccc2[nH]cc(CCN)c2c1 | 4 | 18 | 14* | 83 | 84
Cc1nn(C)cc1/C=C1/CC2C3CC=C4CC(O)CCC4(C)C3CCC2(C)C1=O (configuration not stated) | / | / | 9.0* | 101 | 106
Nc1cc(Cl)c2nonc2c1[N+](=O)[O-] | 2.2* | 4.9* | / | / | /
CN1CCC(N(C)c2nc(-c3ccccc3)nc3ccccc23)CC1 | 24 | 24 | 27* | 90 | 66
CCCNC(=O)c1c(N)n(CC2CCCO2)c2nc3ccccc3nc12 (configuration not stated) | 63 | 70 | 87 | 92 | 67
CCN(CC)CCCNC(=O)c1c(O)c2ccccc2n(Cc2ccccc2)c1=O | 47 | 39 | 9.1* | 74 | 100
COc1cc(/C=C(/C)[N+](=O)[O-])ccc1OCc1ccccc1Cl | 1.2* | 1.6* | / | / | /
COc1ccc(Cn2c(N)c(C(=O)NCc3ccco3)c3nc4ccccc4nc32)cc1 | 29 | 52 | 38* | 77 | 70
Nc1c(C(=O)NCc2ccco2)c2nc3ccccc3nc2n1Cc1ccccc1 | 33 | 53 | / | / | /
COCCCn1c(N)c(C(=O)NCCC(C)C)c2nc3ccccc3nc21 | 2.7* | 1.6* | 18* | 81 | 87
CC(=O)OC(C)(C)/C=C/C(=O)[C@](C)(O)[C@H]1[C@H](O)C[C@@]2(C)[C@@H]3CC=C4[C@H](C[C@H](O)C(=O)C4(C)C)[C@]3(C)C(=O)C[C@]12C | 1.9* | 2.4* | / | / | /
COc1cc(/C=C2/C(=O)NC(=O)N(c3ccccc3)C2=O)ccc1O | 94 | 93 | / | / | /
Fc1ccc2c(c1)nnn2C1CCN(Cc2nnnn2C2CCCCC2)CC1 | 92 | 92 | 27* | 92 | 97
Brc1ccc2c(c1)C(OC1CN3CCC1CC3)c1ccccc1CS2 (configuration not stated) | 2.9* | 6.0* | / | / | /
CCCCNC(=O)c1c(N)n(Cc2ccc3c(c2)OCO3)c2nc3ccccc3nc12 | 35 | 34 | 5.1* | 60 | 41
CCCCn1c(O)c(C(CC)=NCc2cccnc2)c(=O)[nH]c1=O | 95 | 93 | 67 | 96 | 90
O=C(Nc1ccc(Cl)cc1)Nc1nccs1 | 36 | 20 | 29* | 56 | 53
CCCCc1nc(N2CCNCC2)c(C#N)c2c1CSC(C)(C)C2 | 1.9* | 1.7* | / | / | /
SMILES | PTEN del growth | bCat KO growth | H69AR inhibit | Fibroblast inh | HUVEC prolif 384
CCOCCCn1c(N)c(C(=O)Nc2sc3c(c2C(=O)OC)CCCC3)c2nc3ccccc3nc21 | 29 | 48 | / | / | /
CC1CC2(O)c3nonc3CCC2N1O (configuration not stated) | 113 | 90 | 88 | 104 | 102
CCC1(CC)C(=N)N(C)C(=O)NC1=O | 102 | 94 | / | / | /
O=P(OCC(F)(F)C(F)F)(N1CCOCC1)N1CCOCC1 | 34 | 29 | 96 | 104 | 93
O=c1c2ccccc2nc(-c2ccoc2)n1-c1ccccc1 | 90 | 106 | 93 | 108 | 115
CCN(CC)CCNC(=O)c1c(O)c2ccccc2n(Cc2ccccc2)c1=O | 64 | 49 | 27* | 90 | 107
COc1ccc(CCNC(=O)c2c(N)n(CCN3CCOCC3)c3nc4ccccc4nc23)cc1OC | 21 | 33 | 12* | 92 | 59
CCCCn1c(=O)c(C(=O)Nc2cnccn2)c(O)c2ccccc21 | 46 | 54 | 14* | 48* | 73
CCCCn1c(N)c(C(=O)OCC2CCCO2)c2nc3ccccc3nc21 (configuration not stated) | 93 | 87 | 50 | 87 | 60
Nc1c(C(=O)NCc2ccco2)c2nc3ccccc3nc2n1Cc1ccc(F)cc1 | 6 | 55 | 22* | 85 | 70
Nc1c(C(=O)NCc2ccco2)c2nc3ccccc3nc2n1CCN1CCOCC1 | 34 | 52 | 39* | 94 | 70
CC(C)OCCCNC(=O)c1c(N)n(CC2CCCO2)c2nc3ccccc3nc12 (configuration not stated) | 39 | 46 | 62 | 96 | 74
c1ccc(CN2CCN(Cc3ccc4c(c3)OCCO4)CC2)cc1 | 94 | 85 | / | / | /
Oc1c(Br)cc(Br)cc1Oc1ccc(Br)cc1Br | 72 | 78 | / | / | /
C/C(=N\Nc1cccc2ccccc12)c1c(O)n(Cc2ccccc2)c(=O)[nH]c1=O | 70 | 76 | / | / | /
CC(C)CCn1c(=O)c(C(=O)Nc2ccccc2S(N)(=O)=O)c(O)c2ccccc21 | 21 | 29 | 7.4* | 50 | 59
Cc1cc(N2C(=O)C3CCCN3C2c2sccc2C)no1 (configuration not stated) | 107 | 98 | 95 | 100 | 101
CCCCOCCCn1c(N)c(C(=O)OCCOC)c2nc3ccccc3nc21 | 74 | 67 | 59 | 111 | 89
C[N+]1(CC(COCc2ccccc2)OC(=O)Cc2ccccc2)CCOCC1 (configuration not stated) | 95 | 86 | / | / | /
COc1cc(/C=C/[N+](=O)[O-])ccc1O | 3.3* | 4.0* | / | / | /
CC12CCC3C(CC=C4CC(O)CCC43C)C1C/C(=C\c1ccccc1F)C2=O (configuration not stated) | 57 | 57 | / | / | /
CCCCn1c(=O)c(C(=O)Nc2nc3ccccc3[nH]2)c(O)c2ccccc21 | / | / | 8.5* | 85 | 100
Cc1[nH]c2c(Cl)cccc2c1CCN | / | / | 22* | 96 | 93
CCCCCn1c(N)c(C(=O)NCCN2CCOCC2)c2nc3ccccc3nc21 | 46 | 53 | 30* | 82 | 55
CCCCCCn1c(N)c(C(=O)NCCN2CCOCC2)c2nc3ccccc3nc21 | 1.4* | 27 | 1.5* | 73 | 28*
Cc1ccc(NC(=O)CN2C(=O)CN=C(c3ccccc3)c3cc(Cl)ccc32)cc1 | 47 | 44 | 25* | 85 | 85
CN1CCN(c2ccc([N+](=O)[O-])c(NCC3CCCO3)c2)CC1 (configuration not stated) | 95 | 92 | / | / | /
CCOC(=O)c1c(NC(=O)c2c(N)n(CCCOC)c3nc4ccccc4nc23)sc2c1CCCC2 | 15 | 4.0* | 11* | 90 | 76
